This is a sample that favours compounds with a hit; in the whole collection about 6.7% have one here.
PREPL inh = inhibits the human prolyl oligopeptidase-like enzyme. inhibition, % at 5.96 µM. 320,000 tested, 0.68% active. recombinant PREPL, fluorescence polarization activity-based probe; in the data active = inhibition above about 43%
Target sequence (Q4J6C6 whole entry, looked up): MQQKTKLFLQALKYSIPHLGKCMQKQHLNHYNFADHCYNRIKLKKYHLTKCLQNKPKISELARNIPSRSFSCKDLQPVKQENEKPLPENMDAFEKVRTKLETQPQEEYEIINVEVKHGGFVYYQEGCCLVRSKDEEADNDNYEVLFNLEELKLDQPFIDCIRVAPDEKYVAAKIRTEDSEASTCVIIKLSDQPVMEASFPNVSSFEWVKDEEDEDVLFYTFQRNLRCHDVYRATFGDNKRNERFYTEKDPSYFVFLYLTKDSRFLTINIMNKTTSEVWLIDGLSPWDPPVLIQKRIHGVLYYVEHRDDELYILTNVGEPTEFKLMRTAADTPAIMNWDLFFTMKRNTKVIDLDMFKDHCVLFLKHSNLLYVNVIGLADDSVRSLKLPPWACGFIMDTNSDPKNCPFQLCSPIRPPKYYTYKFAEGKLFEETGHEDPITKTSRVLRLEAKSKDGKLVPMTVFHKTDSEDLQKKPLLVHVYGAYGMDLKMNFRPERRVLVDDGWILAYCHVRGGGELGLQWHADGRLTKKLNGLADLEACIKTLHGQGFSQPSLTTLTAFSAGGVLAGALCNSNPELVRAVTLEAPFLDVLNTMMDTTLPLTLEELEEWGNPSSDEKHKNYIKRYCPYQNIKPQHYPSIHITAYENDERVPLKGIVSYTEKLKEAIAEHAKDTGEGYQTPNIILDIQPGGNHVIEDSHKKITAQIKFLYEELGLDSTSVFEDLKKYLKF
CHOP inhibitor = inhibitors of CHOP induction in ER stress response; CHO-K1 CHOP-promoter luciferase, tunicamycin-induced, 15-18 h; AID 2732; inhibition, % at 10 µM; 220,000 tested, 3.8% active;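 active = compounds that reduced the stress-induced luciferase reporter signal by more than about 70% of percent inhibition, limit read from the data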
CSC inhib = cancer stem cell inhibition; cancer stem cell-like cells viability, luminescence; inhibition, % at 7.5 µM; 300,000 tested, 1.1% active; in the data active = inhibition above about 75%; tested in HMLE shEcad cells
Beta cell apopt = beta cell apoptosis inhibition; INS-1E cytokine-induced death, ATP luminescence, 48 h; percent of positive-control rescue, neutral wells zero; protection from apoptosis, % (concentration not given with the values); 300,000 tested, 0.8% active;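 active = Every replicate reaches about 75%, or at least half do and their mean reaches it too, limit read from the data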;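 also: higher means more ATP so stronger rescue from cytokine killing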
GRIN3A LBD mod = NR3A (human) ligand-binding domain modulation; NR3A LBD differential scanning fluorimetry, Tm shift; 0% = protein alone, 100% = glycine-bound protein; Tm shift relative to glycine control, % at 25 µM; 340,000 tested, 2.5% active; AID 1259313;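 active = melting temperature shift of at least 10% of the positive control shift, at one fixed dose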
T cruzi repl = blocks replication of Trypanosoma cruzi; T. cruzi beta-gal in NIH3T3, luminescence, 90 h; inhibition, % (concentration not given with the values); 300,000 tested, 1.4% active; AID 1885;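 active = mean inhibition across valid replicates above about 55%, limit read from the data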;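 also: signal also drops with host cell toxicity which is not excluded here; higher percent means less beta-gal luminescence so fewer parasites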
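Material: NIH/3T3 host cells with β-galactosidase reporter T. cruzi; Input: 5,000 host fibroblasts per well; Medium: DMEM, 2% fetal bovine serum; Compound: 50 nL DMSO compound solution per well; Schedule: 3 h host attachment, then at least 90 h co-culture; Detection: luminescent β-galactosidase signal after 60 min lysis.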
Large screens that a line does not name were inactive.

CC(=O)c1cc2c(C)c(C(=O)c3ccccc3)oc2cc1O	CHOP inhibitor 83
CCOC(=O)Nc1ccc2c(COC(=O)C(NS(=O)(=O)c3ccc(Cl)cc3)C(C)O)cc(=O)oc2c1 (centres undefined)	none (no result: CHOP inhibitor, T cruzi repl)
Cn1ccnc1SCC(=O)Nc1ccc(F)c([N+](=O)[O-])c1	none
CC1=CC(C)(C)N(C(=O)CN2C(=O)c3ccccc3C2=O)c2ccccc21	GRIN3A LBD mod 12.0
CC(C)(C)C(=O)NC(=S)NNC(=O)c1sc2ccccc2c1Cl	CHOP inhibitor 110 (no result: CSC inhib)
O=C(COC(=O)c1ccc2ccccc2n1)NC1CCCCC1	none (no result: CHOP inhibitor, CSC inhib, Beta cell apopt, T cruzi repl)
FC(F)Sc1ccc(NC(=S)NCc2ccccc2)cc1	GRIN3A LBD mod 12.4
CCCS(=O)(=O)c1nc(S(=O)(=O)c2ccc(C)cc2)c(N2CCN(CCO)CC2)s1	none (no result: CHOP inhibitor)
O=C(Nc1nc2c(Cl)cccc2s1)c1ccc(Br)o1	none
CCN(c1ccc2c(c1)OCO2)S(=O)(=O)c1cc2c(cc1Br)CCN2C(=O)C1CC1	none (no result: PREPL inh, CHOP inhibitor, CSC inhib, Beta cell apopt, T cruzi repl)
Cc1ccc(S(=O)(=O)N2CCN(C(=O)C3CCN(c4ncnc5sc(C)c(C)c45)CC3)CC2)c(C)c1	none (no result: PREPL inh, CHOP inhibitor, CSC inhib, Beta cell apopt, T cruzi repl)
CCOC(=O)N1CCN(C(=O)COC(=O)C2CCN(S(=O)(=O)c3c(Cl)cccc3Cl)CC2)CC1	none (no result: CHOP inhibitor)
CC(=O)N(CCCc1ccc(C(C)(C)C)cc1)CCCN(C)C	T cruzi repl 72.7
O=[N+]([O-])c1ccc2nc(NS(=O)(=O)c3ccc(Cl)cc3)sc2c1	GRIN3A LBD mod 18 (no result: CHOP inhibitor)
Cc1cc(C)n2nc(-c3ccc(Br)cc3)cc2n1	none (no result: CHOP inhibitor)
O=C(CCCCCN1C(=O)[C@@H]2Cc3ccccc3CN2C1=O)Nc1cccc(F)c1	none (no result: CHOP inhibitor)
CCOC(=O)c1ccc(N2CCN(c3ccccc3F)CC2)c(NC(=O)Nc2cccc(OC)c2)c1	GRIN3A LBD mod 10.6, T cruzi repl 69.6
Cc1cc(N/N=C/c2ccc([N+](=O)[O-])o2)nc2ccccc12	GRIN3A LBD mod 14
Clc1ccc(CSc2cc3c(nn2)-c2ccccc2CC3)cc1	CHOP inhibitor 77 (no result: T cruzi repl)
O=C(CNc1ccc2ccccc2c1)N/N=C/c1ccncc1	none (no result: CHOP inhibitor)
COc1ccc(CCNC(=O)CN2C(=O)COc3ccc(S(=O)(=O)N4CCOCC4)cc32)cc1OC	none (no result: CHOP inhibitor)
CCCN(C(=O)COC(=O)c1nc2nc(C)cc(C)n2n1)C1CCS(=O)(=O)C1 (centres undefined)	none (no result: CHOP inhibitor, CSC inhib, T cruzi repl)
COc1ccc2nc3cc(Cl)ccc3c(Nc3cc(C(C)C)c(O)cc3C)c2c1	CSC inhib 103, Beta cell apopt 114
COc1cc(C)cc(C(=O)C=Cc2ccccc2)c1O	GRIN3A LBD mod 17 (no result: PREPL inh, CHOP inhibitor, CSC inhib, Beta cell apopt, T cruzi repl)
CCC(/C=C1\Sc2ccc(OC)cc2N1CCO)=C\c1sc2ccc(OC)cc2[n+]1CCO	none (no result: T cruzi repl)
CCOC(=O)c1cc(-c2ccccc2)n(CC(=O)Nc2ccc(OCC)cc2)c1C	CHOP inhibitor 80.2
COc1ccc2cc(CN(Cc3cccnc3)Cc3nnnn3Cc3ccccc3)c(=O)[nH]c2c1	T cruzi repl 62
COc1ccc(CN(CCC(c2ccc(F)cc2)C2CCOC(C)(C)C2)C(=O)c2ccco2)cc1 (centres undefined)	none
Oc1ccccc1-c1n[nH]c(-c2ccccc2O)n1	GRIN3A LBD mod 23 (no result: PREPL inh, CHOP inhibitor, CSC inhib, Beta cell apopt, T cruzi repl)
CC1CC1C(=O)N1CCN(S(=O)(=O)c2cc(C(F)(F)F)cc(C(F)(F)F)c2)CC1 (centres undefined)	CSC inhib 79 (no result: CHOP inhibitor, T cruzi repl)
CCc1ccc(Nc2n[n+](-c3ccccc3)c(-c3ccc(OCc4ccccc4)cc3)s2)cc1	T cruzi repl 55 (no result: CHOP inhibitor)
COc1ccc(Br)cc1/C=N/NC(=O)c1ccco1	none (no result: Beta cell apopt)
Cc1ccc(NC(=O)COc2ccc(-n3cnnn3)cc2)cc1C	none
Clc1ccc(CO/N=C/c2c(-c3ccccc3)nc3n2CCS3)c(Cl)c1	CSC inhib 78, T cruzi repl inconclusive
COc1ccc(S(=O)(=O)N2CCN(C(=O)/C=C/c3ccco3)CC2)cc1	none (no result: PREPL inh, CHOP inhibitor, CSC inhib, Beta cell apopt, T cruzi repl)
COc1ccc(NC(C)=[N+](C)CCNS(=O)(=O)c2ccc(Cl)cc2)cc1Cl	T cruzi repl 58.2 (no result: CHOP inhibitor)
Cc1ccc(C)c(S(=O)(=O)N2CCN(C(=O)c3ccc(OCc4c(C)noc4C)cc3)CC2)c1	none (no result: CHOP inhibitor)
O=C(O)c1cc(N/N=C/c2c[nH]c3ccccc23)ccc1Cl	GRIN3A LBD mod 22 (no result: CHOP inhibitor)
CNC(=S)N(Cc1ccc2c(c1)OCO2)C1CC(=O)N(c2ccccc2)C1=O (centres undefined)	none
CN(C)CCCNS(=O)(=O)c1ccc(Cl)s1	none
Cc1ccc(S(=O)(=O)N(C)C)cc1NC(=S)NC12CC3CC(CC(C3)C1)C2	none (no result: PREPL inh, CSC inhib, Beta cell apopt)
Cc1ccc(NC(=O)c2ccc3c(c2)OCCO3)cc1	none
Cc1ccc(CN2CCN(CC(=O)N/N=C/c3ccc(C)o3)CC2)cc1	none
N=c1c2c(ncn1Cc1ccco1)Oc1c(ccc3ccccc13)C2c1ccccc1 (centres undefined)	CHOP inhibitor 89, CSC inhib 102 (no result: Beta cell apopt)
CC(C)C(c1nnnn1C(C)(C)C)N1CCN(c2cccc(Cl)c2)CC1 (centres undefined)	none (no result: T cruzi repl)
CCn1nc(C)c(/C=N/NC(=S)Nc2ccc(Cl)cc2Cl)c1C	none
Cn1c(Oc2ccc(Cl)cc2)c(C=O)c2ccccc21	GRIN3A LBD mod 15
CCOc1ccccc1C(=O)N/N=C/c1c[nH]c2ccccc12	none
O=c1[nH]c(C2CCN(S(=O)(=O)c3ccc(S(=O)(=O)NC4CC4)cc3)CC2)nc2c1nnn2Cc1ccc(F)cc1	GRIN3A LBD mod 10 (no result: CHOP inhibitor)
CCc1cccc(NC(=O)CCNS(=O)(=O)c2cc(Br)cnc2N)c1	GRIN3A LBD mod 13 (no result: CHOP inhibitor)
COc1ccc(-c2nc3ccccn3c2NCc2ccc3c(c2)OCO3)cc1	none
O=C(Cc1coc2cc3c(cc12)CCC3)NCC1(N2CCCCC2)CCCCC1	PREPL inh 46
Cc1nc2c(-c3ccc(Cl)cc3)c(C)[nH]n2c(=O)c1Cc1ccccc1	Beta cell apopt 98, T cruzi repl 63
COC(=O)c1cccc(NC(=O)/C=C/c2cccc([N+](=O)[O-])c2)c1	GRIN3A LBD mod 17.4
O=C(NCc1ccc(F)cc1)c1cccc2c1C(=O)c1ccc(N3CCOCC3)cc1S2(=O)=O	none (no result: CHOP inhibitor, T cruzi repl)
O=C(N/N=C/c1ccc(-c2cccc([N+](=O)[O-])c2)o1)c1ccc([N+](=O)[O-])cc1	none
Cc1[nH]n(-c2ncc(-c3ccccc3)s2)c(=O)c1C(c1ccc(Cl)cc1)C(C#N)C#N (centres undefined)	GRIN3A LBD mod 12
O=C(Nc1ccc2nc(-c3ccc4nc[nH]c4c3)[nH]c2c1)c1cccs1	GRIN3A LBD mod 29
O=c1c2ccccc2nc(-c2ccco2)n1CCc1ccc(O)cc1	none (no result: CHOP inhibitor)
COc1ccccc1OC(=O)Oc1ccccc1OC	none (no result: PREPL inh, CHOP inhibitor, CSC inhib, Beta cell apopt, T cruzi repl)
CC(=O)c1ccc(OCC(=O)Nc2ccc(N3CCCCC3)cc2)cc1	none (no result: CHOP inhibitor, T cruzi repl)
Cc1noc(NS(=O)(=O)c2ccc(N/C=C\C(=O)c3ccncc3)cc2)c1C	none
Cc1nn(Cc2c(Cl)cccc2Cl)c(Cl)c1/C=N/NC(=O)c1cccnc1	none
